The record followed here is ChEMBL document CHEMBL1145396, “High-throughput synthesis and screening of cyclic peptide antibiotics” (J Med Chem, 2007).

Each structure is given as a SMILES string. ≈ marks a conversion by molar mass, not a printed value. Calls of active or inactive are those of the source. No cut-off for these calls is given here. Square brackets hold non-standard residues; d marks the D form. Peptide text beside a SMILES is read from it. Orn = NCCC[C@H](N)C(=O)O

Data set [1] is described as follows: Ratio of MHC for human RBC to MIC for Bacillus subtilis. It counts as functional.
In data set [2] the test system is Bacillus subtilis. Nature of the data set: Antimicrobial activity against Bacillus subtilis. The format is functional. The procedure, abridged: (§1)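 Microtiter broth assay. Peptide stock in 30% DMSO/water, neutralized with sodium phosphate pH 7.0, added to a 1000-fold diluted overnight bacterial culture (1:5 into final volume). Incubated 7 h at 37 °C. Growth scored visually.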

Data set [3] concerns Enterococcus faecalis. Nature of the data set: Antimicrobial activity against Enterococcus faecalis. The format is functional. The method in brief:
as §1

In data set [4] the test system is Staphylococcus epidermidis. Nature of the data set: Antimicrobial activity against Staphylococcus epidermidis. The format is functional. The method in brief:
as §1

Data set [5] concerns Escherichia coli. The experiment in a line: Antimicrobial activity against Escherichia coli. The format is functional. The procedure, abridged:
as §1

Data set [6] can be described thus: Toxicity assessed as hemolytic activity in human RBC. It counts as cell-based. The following applies: erythrocyte. The method in brief:
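Peptide stocks were serially diluted 2-fold in water, then mixed with fresh human erythrocytes diluted 100-fold in PBS pH 7.4. Incubated overnight at room temperature and inspected visually for lysis. MHC was taken as the lowest concentration lysing half of the cells.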

In data set [7] the test system is Bacillus subtilis. The experiment in a line: Antimicrobial activity against Bacillus subtilis at 32 ug/mL. It counts as functional.
The test system of data set [8] is Staphylococcus epidermidis. Nature of the data set: Antimicrobial activity against Staphylococcus epidermidis at 32 ug/mL. The format is functional, organism-based.
For data set [9], the system named is Enterococcus faecalis. Nature of the data set: Antimicrobial activity against Enterococcus faecalis at 32 ug/mL. It counts as functional, organism-based.
In data set [10] the test system is Escherichia coli. Nature of the data set: Antimicrobial activity against Escherichia coli at 32 ug/mL. The format is functional, organism-based.

By MIC is commonly meant the lowest concentration found to suppress growth. High values mean a need for much substance, low ones inhibition by little substance.

With `CCCNC(=O)C[C@H]1NC(=O)[C@@H](CCCNC(=N)N)NC(=O)[C@H](Cc2ccccc2)NC(=O)[C@@H]2CCCN2C(=O)[C@@H](Cc2ccccc2)NC(=O)[C@H](Cc2ccc(F)cc2)NC(=O)[C@H](CCCN)NC(=O)[C@H](C(C)C)NC(=O)[C@H](Cc2ccc(O)cc2)NC(=O)CNC1=O`, in data set [1], the Ratio was 8.
As to `CCCNC(=O)C[C@H]1NC(=O)[C@@H](CCCCN)NC(=O)[C@H](Cc2ccccc2)NC(=O)[C@@H]2CCCN2C(=O)[C@@H](Cc2ccccc2)NC(=O)[C@H](Cc2ccc(O)cc2)NC(=O)[C@H](CCCN)NC(=O)[C@H](C(C)C)NC(=O)[C@H](Cc2ccc(O)cc2)NC(=O)[C@H](CCCCN)NC1=O`, the MIC in data set [2] amounted to 2 µg/mL (≈ 1.49 µM); in [3], 16 µg/mL (≈ 11.9 µM); in [4] it was 4 µg/mL (≈ 2.98 µM); in data set [5] it was 16 µg/mL (≈ 11.9 µM). Besides, the Ratio in [1] came out at 32. For the same compound, in data set [6], the Activity amounted to 64 µg/mL.
For the compound `CC(C)C[C@@H]1NC(=O)[C@H](CCCN)NC(=O)[C@H](C(C)C)NC(=O)[C@H](Cc2ccc(O)cc2)NC(=O)[C@H](CCC(N)=O)NC(=O)[C@H](CC(N)=O)NC(=O)[C@@H](Cc2ccccc2)NC(=O)[C@H](Cc2ccccc2)NC(=O)[C@@H]2CCCN2C(=O)[C@@H](Cc2ccccc2)NC1=O` [TYROCIDINE A] (cyclo(F[dF]NQYV[Orn]L[dF]P)), the MIC was found to be 1 µg/mL (≈ 0.787 µM) in [2], 1 µg/mL (≈ 0.787 µM) in data set [3], 1 µg/mL (≈ 0.787 µM) in [4] and 8 µg/mL (≈ 6.3 µM) in data set [5]. For the same compound, the Ratio in data set [1] was 2. The Activity in [6] stood at 2 µg/mL.
Consider `CCCNC(=O)C[C@H]1NC(=O)[C@@H](CCCCN)NC(=O)[C@H](Cc2ccccc2)NC(=O)[C@@H]2CCCN2C(=O)[C@@H](Cc2ccccc2)NC(=O)[C@@H]2CCCN2C(=O)[C@H](CCCN)NC(=O)[C@H](C(C)C)NC(=O)[C@H](Cc2ccc(O)cc2)NC(=O)[C@H](Cc2ccc(F)cc2)NC1=O`, for which the MIC came to 4 µg/mL (≈ 3.04 µM) in [2], 8 µg/mL (≈ 6.09 µM) in data set [3], 32 µg/mL (≈ 24.3 µM) in data set [4] and 32 µg/mL (≈ 24.3 µM) in data set [5]. Moreover, in data set [1], the Ratio came to 32. Besides, in [6], the Activity came out at 128 µg/mL.
Consider `CCCNC(=O)C[C@@H]1NC(=O)[C@@H](CCCNC(=N)N)NC(=O)[C@H](Cc2ccccc2)NC(=O)[C@@H]2CCCN2C(=O)[C@@H](Cc2ccccc2)NC(=O)[C@H](Cc2ccc(F)cc2)NC(=O)[C@H](CCCN)NC(=O)[C@H](C(C)C)NC(=O)[C@H](Cc2ccc(O)cc2)NC(=O)CNC1=O` [listing 1 of 2 here], for which the MIC stood at 1 µg/mL (≈ 0.768 µM) in data set [2], 2 µg/mL (≈ 1.54 µM) in data set [3], 1 µg/mL (≈ 0.768 µM) in [4] and 4 µg/mL (≈ 3.07 µM) in [5].
Take `CCCNC(=O)C[C@@H]1NC(=O)[C@@H](CCCCN)NC(=O)[C@H](Cc2ccccc2)NC(=O)[C@@H]2CCCN2C(=O)[C@@H](Cc2ccccc2)NC(=O)[C@@H]2CCCN2C(=O)[C@H](CCCN)NC(=O)[C@H](C(C)C)NC(=O)[C@H](Cc2ccc(O)cc2)NC(=O)[C@H](Cc2ccc(F)cc2)NC1=O`: the outcome in data set [7], in [8], in data set [9] and in [10] was inactive. In addition, the figures for the MIC in data set [2] and in data set [5] were above 32 µg/mL and 32 µg/mL (≈ 24.3 µM), respectively.
Consider `CCCNC(=O)C[C@@H]1NC(=O)[C@@H](CCCNC(=N)N)NC(=O)[C@H](Cc2ccccc2)NC(=O)[C@@H]2CCCN2C(=O)[C@@H](Cc2ccccc2)NC(=O)[C@@H](CC(C)C)NC(=O)[C@H](CCCN)NC(=O)[C@H](C(C)C)NC(=O)[C@H](Cc2ccc(O)cc2)NC(=O)[C@H](CCCCN)NC1=O`, for which the MIC in data set [2] was 8 µg/mL (≈ 6.05 µM); in [3], 16 µg/mL (≈ 12.1 µM); in data set [4], 8 µg/mL (≈ 6.05 µM); in data set [5], 32 µg/mL (≈ 24.2 µM). Moreover, in data set [1], the Ratio is 16. In addition, the Activity in data set [6] is 128 µg/mL.
Regarding `CCCNC(=O)C[C@@H]1NC(=O)[C@@H](Cc2ccccc2)NC(=O)[C@H](Cc2ccccc2)NC(=O)[C@@H]2CCCN2C(=O)[C@@H](Cc2ccccc2)NC(=O)CNC(=O)[C@H](CCCN)NC(=O)[C@H](C(C)C)NC(=O)[C@H](Cc2ccc(O)cc2)NC(=O)[C@H](CCCCN)NC1=O`, the MIC came to 8 µg/mL (≈ 6.37 µM) in data set [2], 32 µg/mL (≈ 25.5 µM) in data set [3] and 16 µg/mL (≈ 12.7 µM) in data set [4]. Also, the Ratio in data set [1] was determined as 8. For the same compound, in data set [6], the Activity worked out at 64 µg/mL. The outcome in data set [10] was inactive.
For the compound `CCCNC(=O)C[C@@H]1NC(=O)[C@@H](CCCNC(=N)N)NC(=O)[C@H](Cc2ccccc2)NC(=O)[C@@H]2CCCN2C(=O)[C@@H](Cc2ccccc2)NC(=O)[C@H](Cc2ccc(F)cc2)NC(=O)[C@H](CCCN)NC(=O)[C@H](C(C)C)NC(=O)[C@H](Cc2ccc(O)cc2)NC(=O)[C@H](CO)NC1=O`, the MIC in data set [2] stood at 2 µg/mL (≈ 1.5 µM); in [3] it was 8 µg/mL (≈ 6 µM); in data set [4], 2 µg/mL (≈ 1.5 µM); in [5], 16 µg/mL (≈ 12 µM). Moreover, in [1], the Ratio stood at 8. Besides, the Activity in [6] was 16 µg/mL.
Regarding `CCCNC(=O)C[C@@H]1NC(=O)[C@@H](CCCNC(=N)N)NC(=O)[C@H](Cc2ccccc2)NC(=O)[C@@H]2CCCN2C(=O)[C@@H](Cc2ccccc2)NC(=O)[C@@H](CC(N)=O)NC(=O)[C@H](CCCN)NC(=O)[C@H](C(C)C)NC(=O)[C@H](Cc2ccc(O)cc2)NC(=O)[C@@H](CC(C)C)NC1=O`, the results for the MIC in [2] and in data set [5] were 8 µg/mL (≈ 6.12 µM) and 32 µg/mL (≈ 24.5 µM), respectively.
As for `CCCNC(=O)C[C@@H]1NC(=O)[C@@H](CCCNC(=N)N)NC(=O)[C@H](Cc2ccccc2)NC(=O)[C@@H]2CCCN2C(=O)[C@@H](Cc2ccccc2)NC(=O)[C@H](Cc2ccc(F)cc2)NC(=O)[C@H](CCCN)NC(=O)[C@H](C(C)C)NC(=O)[C@H](Cc2ccc(O)cc2)NC(=O)CNC1=O` [listing 2 of 2 here], in [6], the Activity is 16 µg/mL.
Consider `CCCNC(=O)C[C@@H]1NC(=O)[C@@H](CCCNC(=N)N)NC(=O)[C@H](Cc2ccccc2)NC(=O)[C@@H]2CCCN2C(=O)[C@@H](Cc2ccccc2)NC(=O)[C@H](Cc2ccc(F)cc2)NC(=O)[C@H](CCCN)NC(=O)[C@H](C(C)C)NC(=O)[C@H](Cc2ccc(O)cc2)NC(=O)[C@H](CCCNC(=N)N)NC1=O`, for which the MIC in [2] turned out to be 1 µg/mL (≈ 0.713 µM); in data set [3], 8 µg/mL (≈ 5.71 µM); in [4], 4 µg/mL (≈ 2.85 µM); in data set [5], 8 µg/mL (≈ 5.71 µM). Further, in [1], the Ratio turned out to be 4. Further, the Activity in data set [6] worked out at 8 µg/mL.
For the compound `CCCNC(=O)C[C@@H]1NC(=O)[C@@H](CCCNC(=N)N)NC(=O)[C@H](Cc2ccccc2)NC(=O)[C@@H]2CCCN2C(=O)[C@@H](Cc2ccccc2)NC(=O)[C@@H]2CCCN2C(=O)[C@H](CCCN)NC(=O)[C@H](C(C)C)NC(=O)[C@H](Cc2ccc(O)cc2)NC(=O)[C@@H](C)NC1=O`, the result in data set [7], in [8], in data set [9] and in [10] was inactive. Also, the MIC was above 32 µg/mL in [2] and 32 µg/mL (≈ 25.6 µM) in data set [5].
`CCCNC(=O)C[C@H]1NC(=O)[C@@H](CCCNC(=N)N)NC(=O)[C@H](Cc2ccccc2)NC(=O)[C@@H]2CCCN2C(=O)[C@@H](Cc2ccccc2)NC(=O)[C@@H]2CCCN2C(=O)[C@H](CCCN)NC(=O)[C@H](C(C)C)NC(=O)[C@H](Cc2ccc(O)cc2)NC(=O)[C@@H](C)NC1=O` showed an MIC in [7] of 0.5 µg/mL (≈ 0.4 µM). Moreover, the Ratio in [1] was found to be 1024. Also, the outcome in [8], in [9] and in data set [10] was inactive. Also, the Activity in data set [6] was determined as 514 µg/mL.
Turning to `CCCNC(=O)C[C@@H]1NC(=O)[C@@H](CCCCN)NC(=O)[C@H](Cc2ccccc2)NC(=O)[C@@H]2CCCN2C(=O)[C@@H](Cc2ccccc2)NC(=O)[C@H](Cc2ccc(O)cc2)NC(=O)[C@H](CCCN)NC(=O)[C@H](C(C)C)NC(=O)[C@H](Cc2ccc(O)cc2)NC(=O)[C@H](CCCCN)NC1=O`, the MIC came out at 4 µg/mL (≈ 2.98 µM) in data set [2], 16 µg/mL (≈ 11.9 µM) in [3], 4 µg/mL (≈ 2.98 µM) in data set [4] and 32 µg/mL (≈ 23.8 µM) in [5]. Besides, the Ratio in data set [1] was 32. In addition, in data set [6], the Activity came to 128 µg/mL.
On to `CCCNC(=O)C[C@@H]1NC(=O)[C@@H](Cc2ccccc2)NC(=O)[C@H](Cc2ccccc2)NC(=O)[C@@H]2CCCN2C(=O)[C@@H](Cc2ccccc2)NC(=O)CN(C)C(=O)[C@H](CCCN)NC(=O)[C@H](C(C)C)NC(=O)[C@H](Cc2ccc(O)cc2)NC(=O)[C@@H](Cc2ccccc2)NC1=O`, for which the MIC in data set [2] and in data set [5] was 32 µg/mL (≈ 24.8 µM) in each case.
